Results: paper PMC5668642 (Biochemistry and Biophysics Reports, 2015)

Assays:
[1] = molecular target: T1, PLCδ1-PH domain (Rattus norvegicus, UniProt P10688); test: Competitive surface plasmon resonance assay, PI; format: binding; conditions: for inhibition at 5 µM: pH 7.4, read-out: Relative inhibitory activity (%), PI(4,5)P2/PLCδ1-PH
T1 sequence (P10688 1-131): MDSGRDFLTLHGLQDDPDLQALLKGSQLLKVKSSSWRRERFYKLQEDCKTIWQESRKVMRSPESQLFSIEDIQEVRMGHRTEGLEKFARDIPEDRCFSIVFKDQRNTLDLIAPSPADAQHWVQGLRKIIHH
Summary of the method: (§1)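 L1 chip, 25 °C, 20 mM HEPES pH 7.4, 0.16 M KCl, 30 µL/min. Active surface PC/PE/PS/PIP (57:20:20:3): PI(4,5)P2 for rat PLCδ1-PH (1-131), PI(3,4,5)P3 for human AKT1-PH (1-121) and mouse GRP1-PH (1-127), PI(3,4)P2 for human TAPP1-PH (180-305). BSA-blocked PC/PE/PS reference. Domain (500 nM) preincubated 30 min with compound (0–20 or 0–200 µM). % inhibition from RU at 180 s; IC50 by Langmuir fit; triplicates.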

[2] = molecular target: TAPP1-PH domain (Homo sapiens, UniProt Q9HB21); test: Competitive surface plasmon resonance assay, PI; format: binding; conditions: for inhibition at 5 µM: read-out: Relative inhibitory activity (%), PI(3,4)P2/TAPP1-PH
Summary of the method: as §1

[3] = molecular target: T2, GRP1-PH domain (Mus musculus, UniProt O08967); test: Competitive surface plasmon resonance assay, PI; format: binding; conditions: for inhibition at 5 µM: read-out: Relative inhibitory activity (%), PI(3,4,5)P3/GRP1-PH
T2 sequence (O08967 264-380 limits assumed): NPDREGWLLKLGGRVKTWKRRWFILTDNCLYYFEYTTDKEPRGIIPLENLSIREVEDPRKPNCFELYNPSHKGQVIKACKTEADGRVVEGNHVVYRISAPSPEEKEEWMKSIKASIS
Summary of the method: as §1

[4] = molecular target: T3, AKT1-PH domain (Homo sapiens, UniProt P31749); test: Competitive surface plasmon resonance assay, PI; format: binding; conditions: for inhibition at 5 µM: read-out: Relative inhibitory activity (%), PI(3,4,5)P3/AKT1-PH
Summary of the method: as §1

[5] = molecular target: T3, AKT1-PH domain; test: Liposome pull-down assay, PI; format: binding; conditions: protein 50 μM; compound 100 μM; PC/PE/PS/PI(3,4,5)P3 (57:20:20:3)
Summary of the method: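 Human AKT1-PH (1-121) is incubated 30 min with 40 µg sucrose-loaded, sonicated/extruded vesicles (± compound) in 20 mM Tris pH 7.4, 100 mM KCl, 5 mM MgCl2, 0.3 mg/mL BSA. Vesicles were pelleted beforehand at 100,000g, 4 °C. Bound and free protein are separated at 100,000g, 30 min, 4 °C. Supernatant and pellet are run on Coomassie-stained SDS-PAGE.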

[6] = tested on: GFP-tagged PLCδ1-PH domain in A549 cells; test: Cellular translocation of GFP-tagged PLCδ1-PH domain; format: cell-based, Human; conditions: 0–100 μM, 30 min
Summary of the method: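 A549 cells grown on coverslips in RPMI-1640 with 10% heat-inactivated FBS and penicillin/streptomycin at 37 °C, 5% CO₂. Transfected 24 h after seeding with GFP-PLCδ1-PH using polyethylenimine in Opti-MEM, then returned to complete medium after 24 h. Cells washed into serum-free medium and exposed to test compound (5–100 µM; DMSO <5%) for 30 min. PBS-washed, fixed in 4% paraformaldehyde for 15 min, and imaged by confocal at 488 nm excitation.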

[7] = molecular target: T1, PLCδ1-PH domain; test: Liposome pull-down assay, PI; format: binding; conditions: protein 50 μM; compound 100 μM; PC/PE/PS/PI(4,5)P2 (57:20:20:3)
Summary of the method: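 Sucrose-loaded PC/PE/PS/PI(4,5)P₂ vesicles made by sonication and extrusion, pelleted at 100,000g, and resuspended in 20 mM Tris pH 7.4 with 100 mM KCl and 5 mM MgCl₂. Rat PLCδ1-PH domain incubated with vesicles (40 µg in 100 µL) for 30 min with 0.3 mg/mL BSA, with or without test compound; PC/PE/PS vesicles as control. Spun at 100,000g for 30 min at 4 °C; supernatant and pellet run on Coomassie-stained SDS-PAGE.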

[8] = molecular target: T1, PLCδ1-PH domain; test: Isothermal titration calorimetry, PLCδ1-PH domain; format: binding; conditions: 25 °C; 20 mM HEPES pH 7.4, 0.16 M KCl
Summary of the method: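 Rat PLCδ1-PH domain (residues 1–131, E. coli BL21-DE3) at 200 μM, dialysed into 20 mM HEPES pH 7.4 with 0.16 M KCl. Titrated at 25 °C, 500 rpm, with 20 × 2 µL injections at 2.0 min intervals of test compound (2 mM) dissolved in the final dialysate. ΔG derived as ΔH − TΔS.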

[9] = molecular target: T3, AKT1-PH domain; test: Isothermal titration calorimetry, AKT1-PH domain; format: binding; conditions: 25 °C
Summary of the method: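 Human AKT1-PH domain (residues 1–121, E. coli BL21-DE3) in the sample cell at 25 °C, 500 rpm. Titrated with 20 × 2 µL injections of test compound (2 mM) at 2.0 min intervals. ΔG derived as ΔH − TΔS.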

[10] = molecular target: T1, PLCδ1-PH domain; test: Competitive protein-to-membrane FRET displacement assay; format: binding
Summary of the method: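 Rat PLCδ1-PH (1-131) is prebound to excess PC/PE/PS/dPE/PI(4,5)P2 (56:20:20:1:3) vesicles (100 µM total lipid) in 20 mM Tris pH 7.4, 0.16 M NaCl, at room temperature. Compound is titrated 0–70 µM. Protein-to-membrane FRET is read at ex 280/em 505 nm, corrected for PC/PE/PS/dPE (59:20:20:1) vesicles, dilution and dPE background. Apparent KI comes from a nonlinear least-squares fit.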

[11] = molecular target: T1, PLCδ1-PH domain; test: Circular dichroism of PLCδ1-PH domain with compounds; conditions: PLCδ1-PH 1 μM; 10 mM phosphate, 10 mM NaCl, pH 7.2
Summary of the method: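 Rat PLCδ1-PH domain (residues 1-131, expressed in E. coli BL21-DE3) is scanned by far-UV CD from 190 to 245 nm, alone and with test compounds present.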

T3 sequence (P31749 1-121): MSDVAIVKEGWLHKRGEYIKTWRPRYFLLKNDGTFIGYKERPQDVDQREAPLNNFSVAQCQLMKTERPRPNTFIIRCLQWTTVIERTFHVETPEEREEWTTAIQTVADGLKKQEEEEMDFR
Sequence of TAPP1-PH domain (Q9HB21 180-305): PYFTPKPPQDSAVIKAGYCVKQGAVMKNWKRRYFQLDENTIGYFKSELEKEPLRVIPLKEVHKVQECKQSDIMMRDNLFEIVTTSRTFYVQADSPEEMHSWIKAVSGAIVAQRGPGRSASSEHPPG

Row | Structure (SMILES) | IC50 [1] | inhibition at 5 µM [1] | IC50 [2] | inhibition at 5 µM [2] | IC50 [3] | inhibition at 5 µM [3] | IC50 [4] | inhibition at 5 µM [4] | Effect on PLCδ1-PH domain binding to PC/PE/PS/PI(4,5)P2 liposome ([1]; competitive SPR, negative control, data not shown) | Inhibition of PI(3,4,5)P3/AKT1-PH domain interaction (SDS-PAGE) [5] | Displacement of PLCδ1-PH domain from plasma membrane (confocal images) [6] | Inhibition of PLCδ1-PH domain binding to PI(4,5)P2 containing liposomes (SDS-PAGE) [7] | ITC titration behaviour with PLCδ1-PH domain [8] | ITC titration behaviour with AKT1-PH domain [9] | Ki [10] | Change in secondary structural pattern of PLCδ1-PH domain (far UV-CD) [11]
1 | OCc1cn(Cc2ccccc2)nn1 [CIP-2] | 0.159 ± 0.011 µM | 62 ± 3% | 0.106 ± 0.008 µM | 41 ± 4% | 0.216 ± 0.009 µM | 58 ± 5% | 0.315 ± 0.032 µM | 55 ± 2% | – | – | – | – | – | – | – | –
2 | Cn1cc(CO)nn1 [(1-methyl-1H-1,2,3-triazol-4-yl)methanol, reference compound] | – | – | – | – | – | – | – | – | did not affect | – | – | – | – | – | – | –
3 | O=[N+]([O-])c1ccc(Cn2cc(CO)nn2)cc1 [CIP-1] | 0.113 ± 0.007 µM | 83 ± 4% | 0.647 ± 0.033 µM | 18 ± 2% | 0.145 ± 0.011 µM | 56 ± 3% | 0.175 ± 0.021 µM | 44 ± 2% | – | more strongly than compound CIP-4 | extent of displacement of PLCδ1-PH domain from PM is lowered | not that efficient in displacing the PLCδ1-PH domain | exothermic reaction with one-step binding mechanism | exothermic reaction with two-step binding mechanism | 60.4 µM | almost no change
4 | CCOC(=O)Cn1cc(CO)nn1 [CIP-3] | – | – | – | – | – | – | – | 4 ± 1% | – | – | – | – | – | – | – | –
